Most compounds without a hit are left out; they make up all but 2.3% or so of the library.
bCat nuc transl: modulators of beta-catenin nuclear translocation, primary screen, imaging, HeLa cells, immunofluorescence, high-content; nuclear translocation activity, % at 5 µM; 0.3% of 190,000 active; AID 1665, 2009;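 active means nuclear translocation activity above 50% at 5 µM, with a well cell count of 50 or more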;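 further: per-cell ratio of nuclear to cytoplasmic median beta-catenin stain intensity; plate controls were DMSO negative control for no effect and GSK-3 inhibitor IX positive control for full effect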
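Test system: human HeLa cell line; Doses: 5 µM primary, 0.02–20 µM confirmation; Incubation: 24 h compound exposure, 37°C; Detection: beta-catenin immunofluorescence imaging with DAPI; Read-out: beta-catenin nuclear/cytoplasmic ratio, % activation.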
Dynein transport: inhibitors of GR-EGFP nuclear translocation, primary screen, dynein cargo transport inhibitor project, imaging, high-content, 3617.4 mouse cells. test concentration mostly 20 µM; stimulated with dexamethasone, 1 µM; active compounds read low. z-score, hits read low. 0.47% of 220,000 active. AID 1381, 2008;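 active means plate z-score of nuclear minus cytoplasmic receptor signal below a set negative limit, without overly bright fluorescence or cell loss, cut at about -3.5 in these data, passing the limit was not always enough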;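 further: z-score of nuclear minus cytoplasmic ring GR-EGFP intensity difference per well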
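Schedule: 48 h induction, then 1 h compound, then 30 min agonist, 37 °C. Buffer or medium: tetracycline-free induction medium containing charcoal-stripped FBS. Reagent: 1.0 µM final dexamethasone stimulus. Evaluation: nuclear versus cytoplasmic GR-EGFP signal, averaged per well. Signal: high-content fluorescence imaging after fixation.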
MT stabilizer: microtubule stabilizers in HeLa cells, primary screen, imaging, high-content imaging; HeLa tubulin immunostaining HCS, 24 h; share of cells brighter than vehicle mean+2SD; % tubulin-high responders, % at 10 µM; 0.83% of 200,000 active; AID 2205, 2009;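 active means plate Z-score above 3 for both tubulin-high and condensed-nucleus cell shares, with cell loss under 80%, at 10 µM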;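 further: anti alpha tubulin signal scored within the nucleus-defined area of each cell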
Ins promoter up: insulin promoter activators in MIN6 cells, imaging, high-content screening, mouse beta cells. 0.3% of 190,000 active. MIN6 insulin promoter-GFP reporter; active compounds read high. z-score at 5 µM;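 active means z-score above 3 at 5 µM with at least 500 cells counted in the well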
Autophagy mod: autophagy modulators in MEF cells, primary screen, imaging, high-content, MEF GFP-LC3 | MEF GFP-LC3 puncta imaging; test concentration mostly 10 µM | calls only at 10 µM (by protocol) | 0.98% of 190,000 active;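 active means percentage of spot-positive cells more than 3 SD above its plate mean, without a fluorescence outlier flag or 80% toxicity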;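 further: spot-positive cell cutoff set from DMSO-treated cells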
* hit, by the source's call; i = inactive; ? = inconclusive; . = not tested or not shown; + = active, no number.

SMILES	bCat nuc transl	Dynein transport	MT stabilizer	Ins promoter up	Autophagy mod
O=C(COc1ccc(C(=O)c2ccccc2)cc1)NCc1ccc(F)cc1	158*	0.056	9.7*	1.6	i
O=C(C1=C[C@H](C2CCCCC2)C[C@H](OCCCCO)O1)N1CCN(Cc2ccccc2)CC1	-1	-0.21	2	-0.3	i
COc1cc(C2Nc3ccc4ncccc4c3C3=C2C(=O)CCC3)cc(OC)c1O (centres undefined)	0	-0.19	48*	-0.69	i
S=c1[nH]nc(COc2ccccc2)n1/N=C/c1ccco1	-2	-0.17	2	-0.64	i
C=C(C)COc1ccc(-c2[nH]ncc2Oc2ccc(OC)cc2)c(O)c1	1	-0.47	.	0.06	.
Cc1ccc(NC(=O)c2ccc3ncsc3c2)cc1S(=O)(=O)N(C)C	0	-0.38	.	-0.1	.
O=C(O)C1C2CCCCC2=C2CCCCC2C1C(=O)c1ccccc1 (centres undefined)	-2	-0.67	.	-0.59	.
CCN1C(=O)/C(=C2\C=Cc3cc(C)ccc3N2CC)OC1=S	-2	-0.96	4	0.45	+
Cn1cccc1Cc1nnc(SCC(=O)Nc2cccc(F)c2)n1CCc1ccccc1	-2	2.8	5	1.5	+
CCOc1ccccc1-c1c2cc(O)c(=O)cc-2oc2cc(O)c(O)cc12	0	-0.4	4	8.1*	i
CCOC(=O)C1C(c2cccnc2)NC(=O)NC1(O)C(F)(F)F (centres undefined)	-2	-1	17*	-0.31	i
COc1ccccc1NC(=O)/C=C1\SCC(=O)N1C	-2	1.5	2	4.7*	i
CC(=O)Cc1nsc(NC(=O)c2ccc(-c3cccc(Cl)c3)o2)n1	-1	-0.068	14*	0.06	i
CC(=O)C1=C(C)NC(SCC(=O)c2ccc(-c3ccccc3)cc2)=C(C#N)C1c1cccnc1 (centres undefined)	1	-2.3	4	0.15	+
Cc1nn(-c2ccccc2)c(Cl)c1/C=N/NC(=O)OC(C)(C)C	0	0.79	5	-0.24	i
Cc1cc(C(C)(C)C)ccc1OCCCCN1CCCC1	8	-0.69	4	0.21	i
CCOC(=O)C1C(=O)C=C(c2ccc(C)cc2)CC1c1ccccc1 (centres undefined)	0	0.13	3	-0.36	i
CCN(CC)c1ccc(NC(=O)c2cccc(F)c2)c(C)c1	26	-0.18	37*	-0.87	i
NC(=O)C1CCN(C(=O)COc2ccc(Nc3ccccc3)cc2)CC1	-1	0.91	.	-0.72	.
C/C(=N/NC(=O)c1cccs1)c1cccs1	1	-0.5	.	.	.
NS(=O)(=O)c1ccc(NC=C2C(=O)OC3(CCCCC3)OC2=O)cc1	.	0.19	5	3.8*	i
CCOC(=O)C1=C(C)Nc2ncnn2C1/C=C/c1ccccc1 (centres undefined)	4	-0.34	13	0.39	i
N#CC1=C(N)Oc2cc(O)ccc2C1c1cccs1 (centres undefined)	1	-0.88	1	0.99	i
COC(=O)C1=C(C)NC(C)=C(C(=O)OC)C1c1cc2cc(C)ccc2[nH]c1=O	-1	-0.1	4	0.97	i
CC(C)n1cc(NC(=O)c2cc(-c3ccccc3)on2)cn1	.	-0.33	28*	-0.19	i
SMILES	bCat nuc transl	Dynein transport	MT stabilizer	Ins promoter up	Autophagy mod
COc1ccc(CNC[C@@H](CCCCN(C)Cc2ccc(OC)cc2)N2C[C@H](c3ccccc3)N(CCc3ccc(Cl)c(Cl)c3)C(=O)C2=O)cc1	?	4.1	40	?	+
CC(OC(=O)c1ccc2c(=O)n3c(nc2c1)CCCCC3)C(N)=O (centres undefined)	1	0.068	4	.	i
CCOC(=O)C1=C(N)n2c(s/c(=C\c3cccs3)c2=O)=C(C(=O)OCC)C1c1cccs1 (centres undefined)	99*	0.41	45*	-0.87	i
N#Cc1cc2ccccc2nc1N	-2	-0.062	4	1.2	+
COc1ccc(NC(=S)NC(NC(=O)c2cccc(C)c2)C(Cl)(Cl)Cl)c([N+](=O)[O-])c1 (centres undefined)	-1	0.11	2	.	+
COc1ccc(C2N(Cc3ccccc3)CCN2Cc2ccccc2)cc1[N+](=O)[O-]	-3	0.94	5	-0.06	+
COc1ccc(-n2c(C)cc(C(=O)CN3C(=O)C(=O)N(Cc4ccccc4)C3=O)c2C)cc1	6	-0.95	13*	-1.1	i
O=C(CN1CCOCC1)Nc1ncc(Cc2ccccc2Cl)s1	2	-0.1	1	0.3	i
CCSC1=C(C#N)C2(CCCCC2)C(C#N)=C(N)N1	0	-0.59	4	-1	i
Cc1ccc(S(=O)(=O)NC(=O)N(C)C2CCCCC2)cc1	-1	0.15	.	.	.
CC(=O)O[C@@]12CO[C@@H]1C[C@H](O)[C@@]1(C)C(=O)[C@H](O)C3=C(C)[C@@H](OC(=O)[C@H](O)[C@@H](NC(=O)OC(C)(C)C)c4ccccc4)C[C@](O)([C@@H](OC(=O)c4ccccc4)[C@H]21)C3(C)C	77*	.	.	-0.38	.
COc1ccc(C(=O)Nn2cnnc2)cc1OC	1	0.61	.	4.4*	.
Cc1ccc(C2NC(=O)c3ccccc3N2)s1 (centres undefined)	94*	2.9	43*	-0.79	i
COc1cc(/C=N/NC(=O)c2ccccc2)ccc1O	-2	0.08	10	-0.59	i
Cc1ccc(Cn2c(=N)n(CC(O)COc3ccccc3)c3ccccc32)cc1 (centres undefined)	.	-0.66	2	?	+
O=C(CSc1ncccn1)N/N=C/c1ccccc1[N+](=O)[O-]	-1	-0.19	2	-0.18	i
O=C(Nc1ncccn1)c1cc([N+](=O)[O-])cc([N+](=O)[O-])c1	-2	-0.75	6	0.12	i
O=C1CCC(C(=O)N2CCCC(C(=O)c3ccc4c5c(cccc35)CC4)C2)=NN1 (centres undefined)	-1	-0.036	33*	.	i
Cc1cc(C)c(NC(=S)NC(CO)(CO)CO)c(C)c1	-2	-0.0094	.	-0.23	.
N#CCC(=O)Nc1ccc(C(=O)NCc2cccc(Cl)c2)cc1	1	-0.77	.	0.14	.
COc1cccc(C2=CC(c3ccc(N(C)C)cc3)n3nnnc3N2)c1 (centres undefined)	-4	-1	42*	0.02	i
COc1ccc(-c2noc(-c3ccccc3C(=O)Nc3cccc(OC)c3)n2)cc1	-3	1.9	4	.	i
Cc1ccc(-c2[nH][nH]c(=O)c(=O)c2N=Nc2ccccc2)cc1	1	-0.96	.	.	.
O=C(COc1ccccc1-c1ccccc1)N/N=C/c1ccc2ccccc2c1	131*	0.42	5	.	i
CCn1cc(C(=O)OCC(=O)NCc2ccccc2Cl)c(=O)c2ccc(C)nc21	-1	0.31	3	0.33	i
Cc1ccc(Nc2c(-c3ccc(N4CCOCC4)cc3)nc3ncccn23)cc1C	-2	-0.77	4	-1.1	i
O=C(Nc1ccn(Cc2ccc(Cl)cc2)n1)c1ccc2c(c1)OCO2	-4	-0.83	3	0.22	i
COc1ccc(-n2c(SCc3ccc(C#N)cc3)nnc2-c2ccccn2)cc1	0	0.47	2	-0.41	i
COCCn1c(-c2ccc(-c3ccc([N+](=O)[O-])cc3Br)o2)nc2c1c(=O)[nH]c(=O)n2CC(C)C	-2	-2.3	3	1.1	i

Source: PubChem BioAssay (several laboratories)
